Values after ≈ are worked out from the molar mass of the structure shown. Active and inactive are the calls of the source. The calls are words filed in the database; no cut-off is given here.
Assays:
Candida albicans [1] = assay: Antifungal activity against Candida albicans ATCC 64124 after 48 hrs by CLSI M27-A3 method; assay type: functional; conditions: ATCC 64124, 48 h
Candida albicans [2] = assay: Antifungal activity against Candida albicans ATCC MYA-2876 after 48 hrs by CLSI M27-A3 method; assay type: functional; conditions: ATCC MYA-2876, 48 h
Candida albicans [3] = assay: Antifungal activity against Candida albicans ATCC MYA-90819 after 48 hrs by CLSI M27-A3 method; assay type: functional; conditions: ATCC MYA-90819, 48 h
Candida albicans [4] = assay: Antifungal activity against Candida albicans ATCC MYA-2310 after 48 hrs by CLSI M27-A3 method; assay type: functional; conditions: ATCC MYA-2310, 48 h
Nakaseomyces glabratus = assay: Antifungal activity against Candida glabrata ATCC 2001 after 48 hrs by CLSI M27-A3 method; assay type: functional; conditions: CBS 138, 48 h
Candida parapsilosis = assay: Antifungal activity against Candida parapsilosis ATCC 22019 after 48 hrs by CLSI M27-A3 method; assay type: functional; conditions: Lodderomyces parapsilosis, ATCC 22019, 48 h
Candida albicans [5] = assay: Antifungal activity against Candida albicans ATCC MYA-1237 after 48 hrs by CLSI M27-A3 method; assay type: functional; conditions: ATCC MYA-1237, 48 h
Candida albicans [6] = assay: Antifungal activity against Candida albicans ATCC 10231 after 48 hrs by CLSI M27-A3 method; assay type: functional; conditions: ATCC 10231, 48 h
Pichia kudriavzevii = assay: Antifungal activity against Candida krusei ATCC 6258 after 48 hrs by CLSI M27-A3 method; assay type: functional; conditions: ATCC 6258, 48 h
Aspergillus flavus = assay: Antifungal activity against Aspergillus flavus ATCC MYA-3631 after 48 hrs by CLSI M38-A2 method; assay type: functional; conditions: ATCC MYA-3631, 48 h
A549 = assay: Cytotoxicity against human A549 cells assessed as reduction in cell survival after 24 hrs by resazurin assay; assay type: cell-based; conditions: A549, 24 h
How it was run: (§1)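 Human A549 cells treated 24 h; BEAS 2B cells treated 6 h or 24 h. DMSO-treated cells served as negative control and Triton X-treated cells as positive control. Read-out was cell survival.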

[7] = Cytotoxicity against human BEAS2B cells assessed as reduction in cell survival after 6 hrs by resazurin assay; assay type: cell-based; conditions: beas-2b; how it was run: as §1
[8] = Cytotoxicity against human BEAS2B cells assessed as reduction in cell survival after 24 hrs by resazurin assay; assay type: cell-based; conditions: BEAS-2B; how it was run: as §1
Candida albicans [9] = assay: Antifungal activity against Candida albicans ATCC MYA-1003 after 48 hrs by CLSI M27-A3 method; assay type: functional; conditions: ATCC MYA-1003, 48 h
Aspergillus nidulans = assay: Antifungal activity against Aspergillus nidulans ATCC 38163 after 48 hrs by CLSI M38-A2 method; assay type: functional; conditions: ATCC 38163, 48 h
Aspergillus terreus = assay: Antifungal activity against Aspergillus terreus ATCC MYA3633 after 48 hrs by CLSI M38-A2 method; assay type: functional; conditions: ATCC MYA3633, 48 h
Candida albicans [10] = assay: Fungistatic activity against Candida albicans ATCC 64124 assessed as reduction in fungal population at MIC upto 24 hrs by time kill assay; assay type: functional, organism-based
Candida albicans [11] = assay: Fungicidal activity against Candida albicans ATCC 64124 assessed as reduction in fungal population at 2 times MIC after 24 to 48 hrs by time kill assay; assay type: functional
Candida albicans [12] = assay: Induction of ROS production in Candida albicans ATCC 10231 at 1 to 2 times MIC after 1 hr by DCFH-DA probe based fluorescence microscopy; assay type: functional, organism-based
Candida albicans [13] = assay: Fungistatic activity against Candida albicans ATCC 64124 assessed as reduction in fungal population at MIC after 24 hrs by time kill assay

Row | Structure (SMILES) | MIC (Candida albicans [1]) | MIC (Candida albicans [2]) | MIC (Candida albicans [3]) | MIC (Candida albicans [4]) | MIC (Nakaseomyces glabratus) | MIC (Candida parapsilosis) | MIC (Candida albicans [5]) | MIC (Candida albicans [6]) | MIC (Pichia kudriavzevii) | MIC (Aspergillus flavus) | IC50 (A549) | Activity [7] | IC50 [8] | MIC (Candida albicans [9]) | MIC (Aspergillus nidulans) | MIC (Aspergillus terreus) | Activity (Candida albicans [10]) | Activity (Candida albicans [11]) | Activity (Candida albicans [12]) | Activity (Candida albicans [13])
1 | OC(Cn1cncn1)(Cn1cncn1)c1ccc(F)cc1F [FLUCONAZOLE] | > 125 µg/mL | 15.6 µg/mL (≈ 50.9 µM) | > 125 µg/mL | > 125 µg/mL | > 31.2 µg/mL | 1.95 µg/mL (≈ 6.37 µM) | – | – | – | – | – | – | – | – | – | – | – | – | – | –
2 | C#CCOc1ccc(-c2nc3ccc(-c4nc5ccc(N6CCN(C)CC6)cc5[nH]4)cc3[nH]2)cc1 | 31.2 µg/mL (≈ 67.5 µM) | 7.8 µg/mL (≈ 16.9 µM) | – | 7.8 µg/mL (≈ 16.9 µM) | 7.8 µg/mL (≈ 16.9 µM) | 1.95 µg/mL (≈ 4.22 µM) | > 31.2 µg/mL | 7.8 µg/mL (≈ 16.9 µM) | 7.8 µg/mL (≈ 16.9 µM) | > 31.2 µg/mL | 15.6 µg/mL (≈ 33.7 µM) | Non-toxic | 0.98 µg/mL (≈ 2.12 µM) | – | – | – | – | – | – | –
3 | CN1CCN(c2ccc3nc(-c4ccc5nc(-c6ccc(OCCOCCO)cc6)[nH]c5c4)[nH]c3c2)CC1 | > 31.2 µg/mL | > 31.2 µg/mL | > 31.2 µg/mL | > 31.2 µg/mL | > 31.2 µg/mL | 31.2 µg/mL (≈ 60.9 µM) | > 31.2 µg/mL | > 31.2 µg/mL | 7.8 µg/mL (≈ 15.2 µM) | > 31.2 µg/mL | – | – | – | > 31.2 µg/mL | > 31.2 µg/mL | > 31.2 µg/mL | – | – | – | –
4 | C#CCOc1ccc(-c2nc3ccc(-c4nc5ccc(-c6nc7ccc(N8CCN(C)CC8)cc7[nH]6)cc5[nH]4)cc3[nH]2)cc1 | > 31.2 µg/mL | > 31.2 µg/mL | > 31.2 µg/mL | > 31.2 µg/mL | 31.2 µg/mL (≈ 53.9 µM) | > 31.2 µg/mL | > 31.2 µg/mL | > 31.2 µg/mL | > 31.2 µg/mL | > 31.2 µg/mL | – | – | – | > 31.2 µg/mL | 31.2 µg/mL (≈ 53.9 µM) | 31.2 µg/mL (≈ 53.9 µM) | – | – | – | –
5 | C#CCOc1ccc(-c2nc3ccc(-c4nc5ccc(N6CCN(CCC)CC6)cc5[nH]4)cc3[nH]2)cc1 | > 31.2 µg/mL | > 31.2 µg/mL | > 31.2 µg/mL | > 31.2 µg/mL | > 31.2 µg/mL | > 31.2 µg/mL | > 31.2 µg/mL | > 31.2 µg/mL | 15.6 µg/mL (≈ 31.8 µM) | > 31.2 µg/mL | – | – | – | > 31.2 µg/mL | > 31.2 µg/mL | > 31.2 µg/mL | – | – | – | –
6 | CCCN1CCN(c2ccc3nc(-c4ccc5nc(-c6ccc(OCC)cc6)[nH]c5c4)[nH]c3c2)CC1 | > 31.2 µg/mL | > 31.2 µg/mL | > 31.2 µg/mL | > 31.2 µg/mL | > 31.2 µg/mL | > 31.2 µg/mL | > 31.2 µg/mL | > 31.2 µg/mL | 15.6 µg/mL (≈ 32.5 µM) | > 31.2 µg/mL | – | – | – | > 31.2 µg/mL | > 31.2 µg/mL | > 31.2 µg/mL | – | – | – | –
7 | CCCN1CCN(c2ccc3nc(-c4ccc5nc(-c6ccc(OC)cc6)[nH]c5c4)[nH]c3c2)CC1 | > 31.2 µg/mL | > 31.2 µg/mL | > 31.2 µg/mL | > 31.2 µg/mL | > 31.2 µg/mL | 31.2 µg/mL (≈ 66.9 µM) | > 31.2 µg/mL | > 31.2 µg/mL | 7.8 µg/mL (≈ 16.7 µM) | > 31.2 µg/mL | – | – | – | > 31.2 µg/mL | > 31.2 µg/mL | > 31.2 µg/mL | – | – | – | –
8 | CN1CCN(c2ccc3[nH]c(-c4ccc5[nH]c(-c6ccc(O)cc6)nc5c4)nc3c2)CC1 [HOECHST 33258] | – | 7.8 µg/mL (≈ 18.4 µM) | 7.8 µg/mL (≈ 18.4 µM) | 3.9 µg/mL (≈ 9.19 µM) | 0.975 µg/mL (≈ 2.3 µM) | 0.975 µg/mL (≈ 2.3 µM) | 3.9 µg/mL (≈ 9.19 µM) | – | – | 31.2 µg/mL (≈ 73.5 µM) | ≥ 31.2 µg/mL | Non-toxic | ≥ 31.2 µg/mL | 7.8 µg/mL (≈ 18.4 µM) | 1.95 µg/mL (≈ 4.59 µM) | – | Active | 5 log10CFU | Active | 1 log10CFU
9 | CCCCCN1CCN(c2ccc3nc(-c4ccc5nc(-c6ccc(OC)cc6)[nH]c5c4)[nH]c3c2)CC1 | > 31.2 µg/mL | > 31.2 µg/mL | > 31.2 µg/mL | > 31.2 µg/mL | > 31.2 µg/mL | 15.6 µg/mL (≈ 31.5 µM) | > 31.2 µg/mL | > 31.2 µg/mL | > 31.2 µg/mL | > 31.2 µg/mL | – | – | – | > 31.2 µg/mL | > 31.2 µg/mL | > 31.2 µg/mL | – | – | – | –
10 | CN1CCN(c2ccc3nc(-c4ccc5nc(-c6ccc(OCCO)cc6)[nH]c5c4)[nH]c3c2)CC1 | > 31.2 µg/mL | 31.2 µg/mL (≈ 66.6 µM) | > 31.2 µg/mL | 31.2 µg/mL (≈ 66.6 µM) | 31.2 µg/mL (≈ 66.6 µM) | 15.6 µg/mL (≈ 33.3 µM) | > 31.2 µg/mL | > 31.2 µg/mL | 7.8 µg/mL (≈ 16.6 µM) | 31.2 µg/mL (≈ 66.6 µM) | – | – | – | 31.2 µg/mL (≈ 66.6 µM) | 15.6 µg/mL (≈ 33.3 µM) | 15.6 µg/mL (≈ 33.3 µM) | – | – | – | –
